Data on nine molecules can be found in ChEMBL document CHEMBL1145017, “Synthesis and in vivo antitumor activity of poly(l-glutamic acid) conjugates of 20S-camptothecin” (J Med Chem, 2003).

Converted amounts (≈) assume the structure as drawn. Where only a bound is given, the exact number is not on record here.

The subject of data set [1] is Mus musculus. Kind of data set: Maximum tolerated dose (MTD) in mice bearing s.c. B-16 Melanomas. It is filed as functional.
For data set [2], the system named is Mus musculus. Nature of the data set: Effect on in Vivo Growth of s.c. B-16 Melanomas in mice measured ad difference of average times for tumors to reach a volume of 500 mm**3 between treatment and control groups at dose of 35 mg/kg. In kind it is functional.
Data set [3] deals with Mus musculus. Nature of the data set: Effect on in Vivo Growth of s.c. B-16 Melanomas in mice measured ad difference of average times for tumors to reach a volume of 500 mm**3 between treatment and control groups at dose of 48 mg/kg. It is filed as functional.
Data set [4] has as its system Mus musculus. Kind of data set: Effect on in Vivo Growth of s.c. B-16 Melanomas in mice measured ad difference of average times for tumors to reach a volume of 500 mm**3 between treatment and control groups at dose of 60 mg/kg. It is filed as functional.
The subject of data set [5] is Mus musculus. Nature of the data set: Effect on in Vivo Growth of s.c. B-16 Melanomas in mice measured ad difference of average times for tumors to reach a volume of 500 mm**3 between treatment and control groups at dose of 75 mg/kg. It is filed as functional.
Data set [6] has as its system Mus musculus. Kind of data set: Effect on in Vivo Growth of s.c. B-16 Melanomas in mice measured ad difference of average times for tumors to reach a volume of 500 mm**3 between treatment and control groups at dose of 41 mg/kg. It is filed as functional.
Data set [7] is described as follows: Aqueous solubility was measured. It is filed as physicochemical. The procedure, abridged:
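Conjugate dissolved in aqueous Na₂HPO₄ (0.1 M, pH 7.4) at 37 °C; solubility expressed as mg of conjugate per mL.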

For data set [8], the species on record is Mus musculus. Nature of the data set: Maximum tolerated dose (MTD) in mice. In kind it is functional.
Data set [9] relates to Mus musculus. Kind of data set: Effect on in Vivo Growth of s.c. HT-29 […] in mice measured ad difference of average times for tumors to reach a volume of 500 mm**3 between treatment and control groups at dose of 24 mg/kg. In kind it is functional. The procedure, abridged:
(§1)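 Athymic nude mice bearing human HT-29 colon or NCI-H460 lung carcinoma cells were given a single bolus ip injection, dosed as mg CPT equivalent/kg. Endpoint was TGD in days, the difference in mean time to reach 500 mm³ tumor volume between treated and control groups. Student's t-test vs vehicle.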

Data set [10] concerns Mus musculus. Nature of the data set: Effect on in Vivo Growth of s.c. HT-29 […] in mice measured ad difference of average times for tumors to reach a volume of 500 mm**3 between treatment and control groups at dose of 28 mg/kg. In kind it is functional. The procedure, abridged: as §1
For data set [11], the system named is Mus musculus. Nature of the data set: Effect on in Vivo Growth of s.c. HT-29 […] in mice measured ad difference of average times for tumors to reach a volume of 500 mm**3 between treatment and control groups at dose of 20 mg/kg. It is filed as functional. The procedure, abridged: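 Athymic nude mice bearing human HT-29 colon carcinoma cells got a single bolus ip injection of conjugate, dosed in mg CPT equivalent/kg. Tumor growth delay (days) is the difference in average time for tumors to reach 500 mm³ between treated and control groups. Significance was tested by Student's t-test against vehicle.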

Take `CC[C@@]1(OC(=O)CCCOC(=O)CC[C@H](N)C(=O)O)C(=O)OCc2c1cc1n(c2=O)Cc2cc3ccccc3nc2-1`: the MTD in data set [1] is listed as ~35 (mg of CPT) kg-1. In addition, in [2], the TGD worked out at 3 days.

Take `CC[C@@]1(OC(=O)CNC(=O)CC[C@H](N)C(=O)O)C(=O)OCc2c1cc1n(c2=O)Cc2cc3ccccc3nc2-1`: the MTD in [1] is on record as ~40 (mg of CPT) kg-1. The molecule further yielded a TGD in data set [2] of 2 days.

In the case of `CC[C@@]1(OC(=O)CC[C@H](N)C(=O)O)C(=O)OCc2c1cc1n(c2=O)Cc2cc3ccccc3nc2-1`, in [1], the MTD result was “>=48 (mg of CPT) kg-1”. Further, in data set [3], the TGD amounted to 4 days.

For the molecule `CC[C@@]1(OC(=O)CCCNC(=O)CC[C@H](N)C(=O)O)C(=O)OCc2c1cc1n(c2=O)Cc2cc3ccccc3nc2-1`, in [1], the MTD result is given as “>=60 (mg of CPT) kg-1”. Moreover, the TGD in [4] worked out at 1 days.

Consider `CC[C@@]1(OC(=O)COC(=O)CC[C@H](N)C(=O)O)C(=O)OCc2c1cc1n(c2=O)Cc2cc3ccccc3nc2-1`, for which, in data set [1], the MTD entry is “>=75 (mg of CPT) kg-1”. The TGD in [5] worked out at 4 days.

In the case of `CC[C@@]1(OC(=O)CCC(NC(=O)CC[C@H](N)C(=O)O)C(=O)O)C(=O)OCc2c1cc1n(c2=O)Cc2cc3ccccc3nc2-1` (stereo not given in full), the MTD result in data set [1] was “>=41 (mg of CPT) kg-1”. Besides, the TGD in data set [6] amounted to 1 days.

Take `CC[C@@]1(OC(=O)CNC(=O)CNC(=O)CNC(=O)CC[C@H](N)C(=O)O)C(=O)OCc2c1cc1n(c2=O)Cc2cc3ccccc3nc2-1`: the solubility (usually the dissolved amount per volume that the medium holds) in [7] came to 33 mg/mL (≈ 50.9 mM). For the same molecule, in data set [8], the MTD is recorded as <34 (mg of CPT) kg-1. Further, the TGD in data set [9] was determined as 7 days.

On to `CC[C@@]1(OC(=O)CNC(=O)CNC(=O)CC[C@H](N)C(=O)O)C(=O)OCc2c1cc1n(c2=O)Cc2cc3ccccc3nc2-1`, for which the solubility in data set [7] came out at 34 mg/mL (≈ 57.5 mM). Besides, the MTD result in [8] is given as “>=28 (mg of CPT) kg-1”. The TGD in [10] amounted to 4 days.

With `CC[C@@]1(O)C(=O)OCc2c1cc1n(c2=O)Cc2cc3ccccc3nc2-1` [CAMPTOTHECIN], the MTD in data set [8] is ~20 (mg of CPT) kg-1. This molecule gave a TGD in [11] of 17 days.
